Laboratory results taken from ChEMBL document CHEMBL2385072, “Development of oleanane-type triterpenes as a new class of HCV entry inhibitors” (J Med Chem, 2013).
Active and inactive are the calls of the source. The rule behind the calls is not given here.

Tests used:
[1] = system: Vesicular stomatitis virus; assay: Antiviral activity against pseudo VSV infected in human 293T cells assessed as inhibition of vesicular stromatis G protein pseudo particles entry at 5 uM after 72 hrs by luciferase reporter gene assay; assay type: functional; settings: HEK-293T
HeLa = assay: Cytotoxicity against human HeLa cells at 50 uM after 48 hrs by Alamar Blue assay; assay type: cell-based
Procedure, shortened: (§1)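 alamarBlue viability assay in HepG2, HeLa and 293T cells, compound up to 50 μM.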

Hepatitis C virus [2] = assay: Antiviral activity against pseudo HCV infected in human 293T cells assessed as inhibition of HCV pseudo particles entry at 1 uM after 72 hrs by luciferase reporter gene assay; assay type: functional, Hepacivirus hominis; settings: HEK-293T
[3] = system: Vesicular stomatitis virus; assay: Antiviral activity against pseudo VSV infected in human 293T cells assessed as inhibition of vesicular stromatis G protein pseudo particles entry at 1 uM after 72 hrs by luciferase reporter gene assay; assay type: functional; settings: HEK-293T
HEK-293T = assay: Cytotoxicity against human 293T cells at 50 uM after 48 hrs by Alamar Blue assay; assay type: cell-based; procedure, shortened: as §1
Hepatitis C virus [4] = assay: Ratio of echinocystic acid IC50 to compound IC50 for pseudo HCV infected in human 293T cells assessed as inhibition of HCV pseudo particles entry after 72 hrs by luciferase reporter gene assay; assay type: functional, Hepacivirus hominis
Procedure, shortened: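 HCVpp luciferase entry assay in Huh-7 cells, 72 h at 37 °C. Six-point curves at tenfold steps, 1 nM–100 μM or 0.5 nM–50 μM. Each concentration in triplicate, mean and SD.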

HepG2 = assay: Cytotoxicity against human HepG2 cells at 50 uM after 48 hrs by Alamar Blue assay; assay type: cell-based; settings: hepg2, 48 h; procedure, shortened: as §1
Hepatitis C virus [5] = assay: Antiviral activity against pseudo HCV infected in human 293T cells assessed as inhibition of HCV pseudo particles entry at 5 uM after 72 hrs by luciferase reporter gene assay; assay type: functional, Hepacivirus hominis; settings: HEK-293T
Hepatitis C virus [6] = assay: Antiviral activity against pseudo HCV infected in human 293T cells assessed as inhibition of HCV pseudo particles entry after 72 hrs by luciferase reporter gene assay; assay type: functional, organism-based, Hepacivirus hominis
Procedure, shortened: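 HCVpp (HCV E1/E2 on Env/Vpr-deficient HIV luciferase vector, made in 293T by cotransfection, harvested 72 h) added to 5×10^3 Huh-7 cells/well with compound at final 1 or 5 μM in 1% DMSO; 72 h, 37 °C; luciferase read. Inhibition = 100 − % of DMSO control after uninfected-well background subtraction; VSVpp run in parallel; duplicate, ≥3 experiments.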

[7] = Hemolytic activity against rabbit RBC after 60 mins by spectrophotometry; assay type: ADME, cell-based, Oryctolagus cuniculus, Erythrocyte
Procedure, shortened: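 2% rabbit erythrocytes in 130 mM NaCl, 20 mM Tris-HCl pH 7.4 incubated with serially diluted compounds for 60 min at 37 °C. Hemolysis read as absorbance at 540 nm.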

CD81 antigen = target: T1, CD81 antigen (Homo sapiens, UniProt P60033); assay: Binding affinity to CD81 (unknown origin)
T1 sequence (P60033 whole entry): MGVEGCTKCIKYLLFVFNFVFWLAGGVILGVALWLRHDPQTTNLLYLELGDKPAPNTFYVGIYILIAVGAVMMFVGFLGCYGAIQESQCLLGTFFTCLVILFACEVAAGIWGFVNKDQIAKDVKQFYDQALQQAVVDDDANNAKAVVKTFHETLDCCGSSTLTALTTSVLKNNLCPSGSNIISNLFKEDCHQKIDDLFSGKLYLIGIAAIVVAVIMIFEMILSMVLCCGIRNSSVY
Procedure, shortened: (§2)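 BIAcore: E2 immobilized on a streptavidin sensor via SA–biotin and exposed to CD81 at 40.9–654.5 nM to fit K_D. CD81 was also tested together with compound.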

Hepatitis C virus [8] = assay: Antiviral activity against pseudo HCV infected in human 293T cells assessed as inhibition of HCV pseudo particles entry at 10 uM after 72 hrs by luciferase reporter gene assay; assay type: functional, Hepacivirus hominis; settings: HEK-293T
Hepatitis C virus [9] = assay: Antiviral activity against pseudo HCV infected in human Huh7 cells assessed as inhibition of HCV pseudo particles entry at 10 uM incubated for 3 hrs prior to virus addition measured after 72 hrs; assay type: functional, organism-based; settings: Hepacivirus hominis, Huh-7
Procedure, shortened: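 Pretreatment: Huh7 cells exposed to 10 μM compound for 3 h at 37 °C, washed, then infected with HCVpp for 72 h at 37 °C. Normalized to 0.5% DMSO. CD81 antibody 5 nM as control.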

Hepatitis C virus [10] = assay: Antiviral activity against pseudo HCV infected in human Huh7 cells assessed as inhibition of HCV pseudo particles entry at 10 uM incubated for 3 hrs prior to compound addition measured after 72 hrs; assay type: functional, organism-based; settings: Hepacivirus hominis, Huh-7
Procedure, shortened: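 Post-binding/pre-entry: Huh7 cells incubated with HCVpp at 4 °C for 3 h, washed, then treated with 10 μM compound at 37 °C for 72 h. Normalized to 0.5% DMSO. CD81 antibody 5 nM as control.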

Hepatitis C virus [11] = assay: Antiviral activity against pseudo HCV infected in human Huh7 cells assessed as inhibition of HCV pseudo particles entry at 10 uM after 72 hrs; assay type: functional, organism-based; settings: Hepacivirus hominis, Huh-7
Procedure, shortened: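 Co-treatment: Huh7 cells infected with HCVpp (or VSVpp) with 10 μM compound present throughout, 72 h at 37 °C. Normalized to 0.5% DMSO (final). CD81 antibody (5 nM) was the positive control and an unrelated compound the negative control. Luciferase read-out.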

Hepatitis C virus [12] = assay: Antiviral activity against pseudo HCV infected in human Huh7 cells at 10 uM after 72 hrs; assay type: functional, organism-based; settings: Hepacivirus hominis, Huh-7
Procedure, shortened: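 Post-entry: Huh7 cells infected with HCVpp at 37 °C for 6 h, washed, then treated with 10 μM compound at 37 °C for 72 h. Normalized to 0.5% DMSO. CD81 antibody 5 nM as control.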

[13] = Inhibition of HCV envelope protein E2 protein interaction with CD81 receptor (unknown origin) by BIAcore assay; parameters: species or system Hepacivirus hominis; procedure, shortened: as §2
Hepatitis C virus [14] = assay: Antiviral activity against pseudo HCV infected in human Huh7 cells assessed as inhibition of HCV pseudo particles entry at 10 uM incubated for 3 hrs; assay type: functional, organism-based; settings: Hepacivirus hominis, Huh-7
Procedure, shortened: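 Prebinding: Huh7 cells exposed to HCVpp plus 10 μM compound at 4 °C for 3 h, washed free of virus and compound, then cultured 72 h at 37 °C. Normalized to 0.5% DMSO. CD81 antibody 5 nM as control.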

Hepacivirus hominis [15] = assay: Binding affinity to HCV envelope protein E2 protein by pull down assay
Procedure, shortened: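 Biotin-labelled probe incubated with lysate of HCVpp-packaging cells and captured on streptavidin agarose. Free biotin and unlabelled compound served as parallel probes. For competition, excess free compound was added to the lysate. Bound E2 was detected.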

Hepacivirus hominis [16] = assay: Binding affinity to HCV envelope protein E2 protein by SPR method
Procedure, shortened: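 E2 loaded on streptavidin-coated biosensors and exposed to compound at 3.125–100 μM to obtain binding curves and K_D. Competition was also tested as E2 binding to a biotin-labelled compound chip in the presence of free compound at varied doses.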

SMILES: CC1(C)CC[C@]2(C(=O)NCc3cn(CCCn4cc(CNC(=O)[C@]56CCC(C)(C)C[C@H]5C5=CC[C@@H]7[C@@]8(C)CC[C@H](O)C(C)(C)[C@@H]8CC[C@@]7(C)[C@]5(C)C[C@H]6O)nn4)nn3)[C@H](O)C[C@]3(C)C(=CC[C@@H]4[C@@]5(C)CC[C@H](O)C(C)(C)[C@@H]5CC[C@]43C)[C@@H]2C1
- inhibition at 5 µM [1]: 11.9%
- Activity (HeLa): Non-toxic
- inhibition at 1 µM (Hepatitis C virus [2]): 86.3%
- inhibition at 1 µM [3]: 16.5%
- Activity (HEK-293T): Non-toxic
- Ratio IC50 (Hepatitis C virus [4]): 200
- Activity (HepG2): Non-toxic
- inhibition at 5 µM (Hepatitis C virus [5]): 89%
- IC50 (Hepatitis C virus [6]): 10 nM

SMILES: CC1(C)CC[C@]2(C(=O)O)[C@H](O)C[C@]3(C)C(=CC[C@@H]4[C@@]5(C)CC[C@H](O)C(C)(C)[C@@H]5CC[C@]43C)[C@@H]2C1 [ECHINOCYSTIC ACID]
- HC50 at 1 h ([7]; rabbit red blood cells, read-out: CC50): 15 µM
- Activity (HeLa): Non-toxic
- Kd (CD81 antigen): 21 nM
- Activity (HEK-293T): Non-toxic
- Activity (HepG2): Non-toxic

SMILES: CC(=O)OC[C@H]1O[C@@H](O[C@H]2[C@H](OC(C)=O)[C@@H](OC(C)=O)[C@H](OC(=O)[C@]34CCC(C)(C)C[C@H]3C3=CC[C@@H]5[C@@]6(C)CC[C@H](O)C(C)(C)[C@@H]6CC[C@@]5(C)[C@]3(C)C[C@H]4O)O[C@@H]2COC(C)=O)[C@H](OC(C)=O)[C@@H](OC(C)=O)[C@H]1OC(C)=O
- inhibition at 5 µM [1]: 14.9%
- Activity (HeLa): Non-toxic
- inhibition at 1 µM (Hepatitis C virus [2]): 80.4%
- inhibition at 1 µM [3]: 11.2%
- Activity (HEK-293T): Non-toxic
- Ratio IC50 (Hepatitis C virus [4]): 5
- Activity (HepG2): Non-toxic
- inhibition at 5 µM (Hepatitis C virus [5]): 88.6%
- IC50 (Hepatitis C virus [6]): 300 nM

SMILES: CC1(C)CC[C@]2(C(=O)O)CC[C@]3(C)C(=CC[C@@H]4[C@@]5(C)CC[C@H](O)C(C)(C)[C@@H]5CC[C@]43C)[C@@H]2C1 [OLEANOLIC_ACID]
- Activity ([7]; erythrocyte, 1 h): Toxic
- inhibition at 10 µM (Hepatitis C virus [8]): 65%
- IC50 (Hepatitis C virus [6]): 10000 nM

SMILES: CC1(C)CC[C@]2(C(=O)O)[C@H](O)C[C@]3(C)C(=CC[C@@H]4[C@@]5(C)CC[C@H](O)C(C)(C)[C@@H]5CC[C@]43C)[C@H]2C1 [ECHINOCYSTIC ACID]
- inhibition (Hepatitis C virus [9]): Active
- inhibition (Hepatitis C virus [10]): Active
- inhibition (Hepatitis C virus [11]): Active
- inhibition at 5 µM [1]: 9%
- Activity (Hepatitis C virus [12]): inactive
- Kd [13]: 24000 nM
- inhibition (Hepatitis C virus [14]): Active
- inhibition at 1 µM (Hepatitis C virus [2]): 27.5%
- Activity (Hepacivirus hominis [15]): Active
- inhibition at 10 µM (Hepatitis C virus [8]): 90%
- inhibition at 1 µM [3]: 7.2%
- Activity (Hepacivirus hominis [16]): Dose-dependent effect
- inhibition at 5 µM (Hepatitis C virus [5]): 77.7%
- IC50 (Hepatitis C virus [6]): 1400 nM
